Experimental data taken from ChEMBL document CHEMBL1687923, “Discovery of N-hydroxyindole-based inhibitors of human lactate dehydrogenase isoform A (LDH-A) as starvation agents against cancer cells” (J Med Chem, 2011).
Calls of active or inactive are those of the source. The calls are words filed in the database; no cut-off is given here.

Legend:
[1] = target: T1, L-lactate dehydrogenase A chain (Homo sapiens, UniProt P00338); assay: Inhibition of human LDH-A using pyruvate as substrate and NADH as cofactor at 125 uM after 5 mins by calorimetric assay relative to control
[2] = target: L-lactate dehydrogenase B chain (Homo sapiens) (UniProt P07195); assay: Inhibition of human LDH-B using pyruvate as substrate and NADH as cofactor at 125 uM after 5 mins by calorimetric assay relative to control
Sequence of L-lactate dehydrogenase B chain (Homo sapiens) (P07195 2-334 limits assumed): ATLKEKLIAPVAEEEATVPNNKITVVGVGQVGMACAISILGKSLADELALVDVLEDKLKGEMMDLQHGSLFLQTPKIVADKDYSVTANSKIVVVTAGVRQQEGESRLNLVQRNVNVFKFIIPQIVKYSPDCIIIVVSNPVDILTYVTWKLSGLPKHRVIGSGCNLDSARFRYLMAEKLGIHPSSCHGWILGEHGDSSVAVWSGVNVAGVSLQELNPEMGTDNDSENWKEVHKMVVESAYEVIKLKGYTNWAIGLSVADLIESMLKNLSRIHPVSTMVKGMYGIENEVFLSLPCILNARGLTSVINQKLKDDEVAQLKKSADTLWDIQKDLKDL
Method in brief: (§1)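 Purified human LDH1 (LDH-B4), run as for LDH-A but only under pyruvate saturation (2 mM sodium pyruvate) with 25 µM NADH. Test compound at 125 µM, 37 °C, phosphate buffer. Activity is the A340 decrease from NADH consumption, read every 30 s for 5 min. Percent inhibition is relative to control, as mean ± SD of two or more independent experiments. Detection limit is 3%.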

[3] = tested on: NCI-H630; assay: Induction of apoptosis in human NCI-H630 cells assessed as appearance of sub-G1 cell subpopulation at compound IC50 after 24 hrs by flow cytometry; format: functional, cell-based
Method in brief: (§2)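 Cells are trypsinized, pelleted and stained with cold propidium iodide buffer for 30 min on ice. DNA content is measured by flow cytometry (10 000 cells/sample) to give G0/G1, S and G2/M fractions and the sub-G1 population. Results are mean ± SE of three experiments, analyzed by t-test or ANOVA.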

[4] = target: T1, L-lactate dehydrogenase A chain; assay: Competitive inhibition of human LDH-A using NADH as substrate after 5 mins by calorimetric assay relative to control
Method in brief: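 Ki values from Lineweaver-Burk double-reciprocal plots. Enzyme is purified human LDH5 (LDH-A4), 0.005 units, in 100 mM sodium phosphate pH 7.4 at 37 °C. Pyruvate is held saturating at 2 mM while NADH is varied from 12.5 to 150 µM. Inhibitor is at 25–100 µM. NADH oxidation is read as A340 every 30 s for 5 min, in triplicate.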

[5] = tested on: HeLa; assay: Reduction in lactate production in perfused human HeLa cells assessed as lactate to glucose ratio at 500 uM after 12 hrs by NMR spectroscopy using D-[1,6-13C2]glucose as substrate relative to control; format: functional
Method in brief: (§3)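 HeLa cells are grown in RPMI-1640 with 10% FBS to 80% confluency, then washed for 15 min in glucose-free DMEM. Medium is replaced with DMEM containing 10 mM D-[1,6-13C2]glucose. Compound is added from 100× DMSO stocks (1% DMSO final), with vehicle controls, at 37 °C under normoxia. Medium is sampled at 6 and 12 h. 13C NMR gives the lactate-C3 (20.28 ppm) to glucose-C6 (60.95 ppm) peak-area ratio.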

[6] = tested on: ADDP; assay: Effect on cell cycle distribution in human ADDP cells assessed as DNA content after 24 hrs by flow cytometry; format: functional, cell-based; method in brief: as §2
[7] = Cytotoxicity against immortalized human HPNE cells expressing human TERT after 48 hrs by sulforhodamine B assay; format: functional, cell-based
Method in brief: (§4)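 Cells grown in RPMI 1640 with 10% FCS, 2 mM glutamine and penicillin/streptomycin, at 37 °C in 5% CO2 under normoxia. Compounds (10 mM DMSO stocks) are added on day 1 after plating at 1–100 µM, in triplicate, for 48 h. DMSO 0.25% v/v serves as control. Cells are TCA-fixed, stained with SRB and read at 492 nm. Growth is calculated relative to T0 and control. IC50 reported as mean ± SD from at least two experiments.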

[8] = tested on: MSTO-211H; assay: Cytotoxicity against human MSTO-211H cells after 48 hrs by sulforhodamine B assay; format: functional, cell-based; method in brief: as §4
[9] = tested on: HeLa; assay: Reduction in lactate production in perfused human HeLa cells at < 400 uM after 12 hrs by NMR spectroscopy using D-[1,6-13C2]glucose as substrate; format: functional, cell-based; method in brief: as §3
[10] = tested on: NCI-H2452; assay: Cytotoxicity against human NCI-H2452 cells after 48 hrs by sulforhodamine B assay; format: functional, cell-based; conditions: NCI-H2452, 48 h; method in brief: as §4
[11] = tested on: NCI-H28; assay: Cytotoxicity against human NCI-H28 cells after 48 hrs by sulforhodamine B assay; format: functional, cell-based; conditions: NCI-H28, 48 h; method in brief: as §4
[12] = tested on: NCI-H630; assay: Effect on cell cycle distribution in human NCI-H630 cells assessed as DNA content after 24 hrs by flow cytometry; format: functional, cell-based; method in brief: as §2
[13] = Cytotoxicity against human LPc067 cells after 48 hrs by sulforhodamine B assay; format: functional, cell-based; conditions: LPc067, 48 h; method in brief: as §4
[14] = tested on: HS27; assay: Cytotoxicity against immortalized human HS27 cells after 48 hrs by sulforhodamine B assay; format: functional, cell-based; conditions: HS27, 48 h; method in brief: as §4
[15] = target: T1, L-lactate dehydrogenase A chain; assay: Competitive inhibition of human LDH-A using pyruvate as substrate after 5 mins by calorimetric assay relative to control
Method in brief: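 Ki values from Lineweaver-Burk double-reciprocal plots. Enzyme is purified human LDH5 (LDH-A4), 0.005 units, in 100 mM sodium phosphate pH 7.4 at 37 °C. NADH is held saturating at 200 µM while sodium pyruvate is varied from 25 µM to 1 mM. Inhibitor is at 25–100 µM. A340 decrease is read every 30 s for 5 min, in triplicate.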

[16] = tested on: NCI-H630; assay: Cytotoxicity against human NCI-H630 cells after 48 hrs by sulforhodamine B assay; format: functional, cell-based; conditions: NCI-H630, 48 h; method in brief: as §4
[17] = Cytotoxicity against human ADDP cells after 48 hrs by sulforhodamine B assay; format: functional, cell-based; method in brief: as §4
[18] = Cytotoxicity against human LPc006 cells after 48 hrs by sulforhodamine B assay; format: functional, cell-based; conditions: LPc006, 48 h; method in brief: as §4
[19] = Cytotoxicity against human LPc028 cells after 48 hrs by sulforhodamine B assay; format: functional, cell-based; conditions: LPc028, 48 h; method in brief: as §4
[20] = tested on: A2780; assay: Cytotoxicity against human A2780 cells after 48 hrs by sulforhodamine B assay; format: functional, cell-based; conditions: A2780, 48 h; method in brief: as §4
[21] = tested on: NCI-H2052; assay: Cytotoxicity against human NCI-H2052 cells after 48 hrs by sulforhodamine B assay; format: functional, cell-based; conditions: NCI-H2052, 48 h; method in brief: as §4
[22] = target: L-lactate dehydrogenase B chain (Homo sapiens) (UniProt P07195); assay: Inhibition of human LDH-B using saturating concentration of pyruvate and NADH as cofactor after 5 mins by calorimetric assay relative to control; method in brief: as §1
[23] = tested on: HeLa; assay: Reduction in lactate production in perfused human HeLa cells at 400 uM after 12 hrs by NMR spectroscopy using D-[1,6-13C2]glucose as substrate; format: functional; set-up: scale not given: the % may be the effect or the level left; method in brief: as §3
[24] = tested on: ADDP cell line; assay: Induction of apoptosis in human ADDP cells assessed as appearance of sub-G1 cell subpopulation at compound IC50 after 24 hrs by flow cytometry; format: functional, cell-based; method in brief: as §2
[25] = Cytotoxicity against human LPc006 cells grown in hypoxic condition after 48 hrs by sulforhodamine B assay relative to normoxygenated cells; format: functional, cell-based; conditions: LPc006, 48 h
Method in brief: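 LPC006 primary pancreatic cancer cells are treated with compounds at 1–100 µM for 48 h under hypoxia (1% O2, 5% CO2, 94% N2, 37 °C). Read-out is the SRB assay at 492 nm with growth calculated relative to T0 and control. IC50 is the mean ± SE of three independent experiments and is compared with normoxic cells by Student's t-test.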

Row | Compound | inhibition [1] | inhibition [2] | Ki [4] | Ki [15] | inhibition [22] | Activity [3] | Activity [6] | IC50 [7] | IC50 [8] | IC50 [10] | IC50 [11] | Activity [12] | IC50 [13] | IC50 [14] | IC50 [16] | IC50 [17] | IC50 [18] | IC50 [19] | IC50 [20] | IC50 [21] | also measured
1 | COn1c(C(=O)O)cc2ccc(-c3ccccc3)cc21 | inactive | inactive |  |  |  |  |  |  |  |  |  |  |  |  |  |  |  |  |  |  | 
2 | O=C(O)c1cc2cc(-c3ccccc3)ccc2[nH]1 | Active | Active |  |  |  |  |  |  |  |  |  |  |  |  |  |  |  |  |  |  | 
3 | O=C(O)c1cc2c(C(F)(F)F)cc(-c3ccccc3)cc2n1O | 87% | 11% | 8.9 µM | 4.7 µM | 11% | Active | Dose-dependent effect | > 100 µM | 10.6 µM | 90.2 µM | 11.4 µM | Dose-dependent effect | 13.5 µM | > 100 µM | 31.5 µM | 17 µM | 16.3 µM | 41.2 µM | 10.8 µM | 73.2 µM | Ratio [5]: < 0.01; Activity [9]: inactive; Activity [23]: 20%; Activity [24]: Active; IC50 [25]: 0.9 µM
4 | O=C(O)c1cc2ccc(-c3nn[nH]n3)cc2n1O | 11% |  |  |  |  |  |  |  |  |  |  |  |  |  |  |  |  |  |  |  | 
5 | O=C(O)c1cc2c(Br)cccc2n1O | 32% |  |  |  |  |  |  |  |  |  |  |  |  |  |  |  |  |  |  |  | 

Second part, led by results:

Row | inhibition [1] | inhibition [2] | Ki [4] | Ki [15] | inhibition [22] | Compound | Activity [3] | Activity [6] | IC50 [7] | IC50 [8] | IC50 [10] | IC50 [11] | Activity [12] | IC50 [13] | IC50 [14] | IC50 [16] | IC50 [17] | IC50 [18] | IC50 [19] | IC50 [20] | IC50 [21] | also measured
6 | 84% |  | 19.8 µM | 35.4 µM | < 3% | O=C(O)c1cc2ccc(-c3ccccc3)cc2n1O | Active | Dose-dependent effect | > 100 µM | 2.4 µM | 21.3 µM | 7.8 µM | Dose-dependent effect | 18.2 µM | > 100 µM | 15.1 µM | 16.3 µM | 15.7 µM | 32.3 µM | 10.1 µM | 50.5 µM | Ratio [5]: 0.12; Activity [24]: Active; IC50 [25]: 0.36 µM
7 | 99% |  | 10.4 µM | 15.7 µM | < 3% | O=C(O)c1cc2cc(-c3ccccc3)ccc2n1O | Active | Dose-dependent effect | > 100 µM | 2.5 µM | 45.3 µM | 5.8 µM | Dose-dependent effect | 20.9 µM | > 100 µM | 17.7 µM | 14.6 µM | 14.3 µM | 48.8 µM | 13.7 µM | 62.4 µM | Activity [24]: Active; IC50 [25]: 0.1 µM
8 | 4% | 8% |  |  |  | COC(=O)c1cc2ccc(-c3ccccc3)cc2n1O |  |  |  |  |  |  |  |  |  |  |  |  |  |  |  | 
